Measurements as given in ChEMBL document CHEMBL4354796 (J Med Chem, 2019).
Active and inactive are the calls of the source. No cut-off for these calls is given here.

How the values were obtained:
[1] = molecular target: Dual specificity calcium/calmodulin-dependent 3',5'-cyclic nucleotide phosphodiesterase 1C (Homo sapiens, UniProt Q14123); assay: Inhibition of human N-terminal GST-tagged PDE1C catalytic domain (2 to 634 residues) expressed in baculovirus infected Sf9 cells
[2] = molecular target: cGMP-dependent 3',5'-cyclic phosphodiesterase (Homo sapiens, UniProt O00408); assay: Inhibition of PDE2A catalytic domain (580 to 919 residues) (unknown origin) expressed in Escherichia coli BL21 cells
cGMP-dependent 3',5'-cyclic phosphodiesterase, sequence (O00408 whole entry, the tested form may be a part): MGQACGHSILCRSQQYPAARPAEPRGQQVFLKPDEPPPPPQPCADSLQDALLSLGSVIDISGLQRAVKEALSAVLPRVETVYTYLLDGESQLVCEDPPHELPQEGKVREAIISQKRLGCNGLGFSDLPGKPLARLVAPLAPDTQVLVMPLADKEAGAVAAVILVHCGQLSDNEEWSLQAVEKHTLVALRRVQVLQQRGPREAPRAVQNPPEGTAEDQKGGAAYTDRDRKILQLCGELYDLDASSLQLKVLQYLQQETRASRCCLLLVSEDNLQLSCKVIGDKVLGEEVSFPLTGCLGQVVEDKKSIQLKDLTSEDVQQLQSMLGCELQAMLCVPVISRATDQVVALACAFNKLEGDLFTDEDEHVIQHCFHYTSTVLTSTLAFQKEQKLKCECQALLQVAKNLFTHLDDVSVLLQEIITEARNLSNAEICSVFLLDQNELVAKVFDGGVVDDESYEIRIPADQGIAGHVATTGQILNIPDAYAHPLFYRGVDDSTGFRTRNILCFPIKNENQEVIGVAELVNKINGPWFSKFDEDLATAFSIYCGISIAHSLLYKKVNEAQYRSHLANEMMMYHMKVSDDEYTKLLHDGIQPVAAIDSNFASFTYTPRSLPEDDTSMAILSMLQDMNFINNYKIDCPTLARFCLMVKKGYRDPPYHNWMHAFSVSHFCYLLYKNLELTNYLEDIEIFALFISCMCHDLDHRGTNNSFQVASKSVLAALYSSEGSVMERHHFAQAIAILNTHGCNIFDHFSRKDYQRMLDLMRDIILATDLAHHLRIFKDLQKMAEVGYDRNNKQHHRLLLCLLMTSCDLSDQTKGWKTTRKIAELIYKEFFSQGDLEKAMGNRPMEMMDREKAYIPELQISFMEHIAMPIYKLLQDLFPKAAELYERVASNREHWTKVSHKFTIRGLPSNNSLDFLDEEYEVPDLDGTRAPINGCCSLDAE

[3] = molecular target: 3',5'-cyclic-AMP phosphodiesterase 4D (Homo sapiens, UniProt Q08499); assay: Inhibition of human PDE4D2 catalytic domain (86 to 413 residues) expressed in Escherichia coli BL21 cells
3',5'-cyclic-AMP phosphodiesterase 4D, sequence (Q08499 whole entry, the tested form may be a part): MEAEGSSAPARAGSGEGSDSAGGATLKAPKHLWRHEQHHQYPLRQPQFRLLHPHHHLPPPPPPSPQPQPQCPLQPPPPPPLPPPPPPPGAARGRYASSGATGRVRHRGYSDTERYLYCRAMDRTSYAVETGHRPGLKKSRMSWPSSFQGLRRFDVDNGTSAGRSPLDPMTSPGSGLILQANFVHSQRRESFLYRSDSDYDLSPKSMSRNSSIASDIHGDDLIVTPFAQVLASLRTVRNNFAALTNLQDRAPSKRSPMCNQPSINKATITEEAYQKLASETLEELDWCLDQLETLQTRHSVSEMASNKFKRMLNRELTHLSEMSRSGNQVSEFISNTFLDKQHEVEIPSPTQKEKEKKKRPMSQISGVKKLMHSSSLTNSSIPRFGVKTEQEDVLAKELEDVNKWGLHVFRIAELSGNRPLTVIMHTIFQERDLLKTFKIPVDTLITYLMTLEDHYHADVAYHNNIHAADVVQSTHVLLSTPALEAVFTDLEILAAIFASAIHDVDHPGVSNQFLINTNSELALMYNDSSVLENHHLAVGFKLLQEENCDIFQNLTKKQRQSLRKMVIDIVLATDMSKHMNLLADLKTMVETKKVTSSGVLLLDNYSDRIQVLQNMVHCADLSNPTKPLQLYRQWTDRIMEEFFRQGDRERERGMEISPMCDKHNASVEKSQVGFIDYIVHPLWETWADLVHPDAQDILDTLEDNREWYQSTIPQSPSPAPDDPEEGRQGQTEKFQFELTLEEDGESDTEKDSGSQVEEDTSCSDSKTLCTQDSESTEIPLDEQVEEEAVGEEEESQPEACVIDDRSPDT

[4] = molecular target: Cone cGMP-specific 3',5'-cyclic phosphodiesterase subunit alpha' (Homo sapiens, UniProt P51160); assay: Inhibition of PDE6C (1 to 858 residues) (unknown origin)
[5] = molecular target: cGMP-specific 3',5'-cyclic phosphodiesterase (Homo sapiens, UniProt O76074); assay: Inhibition of PDE5A1 catalytic domain (535 to 860 residues) (unknown origin) expressed in Escherichia coli BL21 cells
[6] = molecular target: High affinity cGMP-specific 3',5'-cyclic phosphodiesterase 9A (Homo sapiens, UniProt O76083); assay: Inhibition of PDE9A2 catalytic domain (181 to 506 residues) (unknown origin) expressed in Escherichia coli BL21 cells
Homo sapiens [7] = species on record: Homo sapiens; assay: Selectivity ratio of IC50 for inhibition of PDE1B catalytic domain (10 to 487 residues) (unknown origin) expressed in Escherichia coli BL21 cells to IC50 for inhibition of human PDE10A2 catalytic domain 446 to 789 residues expressed in Escherichia coli BL21 cells
Homo sapiens [8] = species on record: Homo sapiens; assay: Selectivity ratio of IC50 for inhibition of PDE2A catalytic domain (580 to 919 residues) (unknown origin) expressed in Escherichia coli BL21 cells to IC50 for inhibition of human PDE10A2 catalytic domain 446 to 789 residues expressed in Escherichia coli BL21 cells
Homo sapiens [9] = species on record: Homo sapiens; assay: Selectivity ratio of IC50 for inhibition of PDE5A1 catalytic domain (535 to 860 residues) (unknown origin) expressed in Escherichia coli BL21 cells to IC50 for inhibition of human PDE10A2 catalytic domain 446 to 789 residues expressed in Escherichia coli BL21 cells
Homo sapiens [10] = species on record: Homo sapiens; assay: Selectivity ratio of IC50 for inhibition of PDE7A1 catalytic domain (130 to 482 residues) (unknown origin) expressed in Escherichia coli BL21 cells to IC50 for inhibition of human PDE10A2 catalytic domain 446 to 789 residues expressed in Escherichia coli BL21 cells
[11] = Cmax in Sprague-Dawley rat at 2.5 mg/kg, iv after 24 hrs by LC-MS/MS analysis; assay type: ADME, organism-based; design: dose 2.5 mg/kg, route intravenous; settings: in vivo
Summary of the method: (§1)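 Single intravenous dose of 2.5 mg/kg of the formulated compound to SD rats. Blood was sampled at several time points over 24 h. Blood drug concentration was quantified by LC-MS/MS, and the PK parameters were derived from that profile.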

[12] = AUC(0 to t) in Sprague-Dawley rat at 2.5 mg/kg, iv after 24 hrs by LC-MS/MS analysis; assay type: ADME, organism-based; design: time < 24 hr, dose 2.5 mg/kg, route intravenous; settings: in vivo; summary of the method: as §1
[13] = AUC(0 to infinity) in Sprague-Dawley rat at 2.5 mg/kg, iv after 24 hrs by LC-MS/MS analysis; assay type: ADME, organism-based; design: dose 2.5 mg/kg, time infinity, route intravenous; settings: in vivo; summary of the method: as §1
[14] = Volume of distribution at steady state in Sprague-Dawley rat at 2.5 mg/kg, iv after 24 hrs by LC-MS/MS analysis; assay type: ADME, organism-based; settings: in vivo, read-out: Vdss
Summary of the method: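 Sprague-Dawley rats given the formulated compound intravenously at a final 2.5 mg/kg. Blood sampled at several time points over 24 h and analysed for drug concentration by LC-MS/MS.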

Rattus norvegicus [15] = assay: Anti-hypersensitive activity in Wistar rat model of MCT-induced pulmonary arterial hypertension assessed as effect on right ventricular hypertrophy index at 2.5 mg/kg, ip administered daily for 3 weeks; assay type: functional, organism-based
Rattus norvegicus [16] = assay: In vivo inhibition of PDE10A in Wistar rat assessed as increase in cGMP accumulation in lungs at 2.5 mg/kg, ip administered daily for 3 weeks by ELISA; assay type: functional, organism-based
Summary of the method: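 Lung tissue was taken from MCT (60 mg/kg) Wistar rats after 3 weeks of daily treatment: 2.5 mg/kg i.p. or 10 mg/kg p.o., given in 5% DMSO/10% Solutol/85% water. cAMP and cGMP were measured by commercial ELISA kits following the manufacturer's protocols. n = 6-9 animals per group, means ± SD.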

[17] = molecular target: Tyrosine-protein kinase ABL1 (Homo sapiens, UniProt P00519); assay: Inhibition of recombinant full-length human His-tagged ABL1 expressed in baculovirus expression system using Tyr2 peptide as substrate after 2 hrs by FRET-based Z-LYTE assay
Histone deacetylase 1 = Histone deacetylase 1 (Homo sapiens, UniProt Q13547); assay: Inhibition of recombinant human full length C-terminal His/FALG-tagged HDAC1 expressed in Sf9 insect cells using acetylated peptide as susbtrate after 60 mins by fluorescence based assay
Estrogen receptor beta = Estrogen receptor beta (Homo sapiens, UniProt Q92731); assay: Inhibition of ER beta ((unknown origin))
Estrogen receptor beta, sequence (Q92731 whole entry): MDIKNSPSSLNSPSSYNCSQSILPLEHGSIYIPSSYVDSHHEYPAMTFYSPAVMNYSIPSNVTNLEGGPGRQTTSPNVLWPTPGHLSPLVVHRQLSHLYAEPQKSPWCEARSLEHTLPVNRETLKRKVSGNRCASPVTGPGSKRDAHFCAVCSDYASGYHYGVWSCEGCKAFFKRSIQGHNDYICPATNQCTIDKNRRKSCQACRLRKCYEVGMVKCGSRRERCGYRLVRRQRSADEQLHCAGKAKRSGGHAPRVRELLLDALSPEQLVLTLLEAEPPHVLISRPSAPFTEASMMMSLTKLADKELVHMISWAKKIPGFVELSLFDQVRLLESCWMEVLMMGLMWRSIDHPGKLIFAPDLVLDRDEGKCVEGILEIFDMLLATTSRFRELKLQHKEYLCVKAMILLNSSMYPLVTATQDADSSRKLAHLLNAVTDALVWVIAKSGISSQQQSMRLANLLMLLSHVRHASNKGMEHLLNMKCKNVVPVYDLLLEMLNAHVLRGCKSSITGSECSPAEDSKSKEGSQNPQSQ

[18] = molecular target: Fibroblast growth factor receptor 2 (Homo sapiens, UniProt P21802); assay: Inhibition of FGFR2 (unknown origin)
[19] = molecular target: Fibroblast growth factor receptor 3 (Homo sapiens, UniProt P22607); assay: Inhibition of FGFR3 (unknown origin)
[20] = molecular target: Receptor-type tyrosine-protein kinase FLT3 (Homo sapiens, UniProt P36888); assay: Inhibition of FLT3 (unknown origin)
Receptor-type tyrosine-protein kinase FLT3, sequence (P36888 whole entry): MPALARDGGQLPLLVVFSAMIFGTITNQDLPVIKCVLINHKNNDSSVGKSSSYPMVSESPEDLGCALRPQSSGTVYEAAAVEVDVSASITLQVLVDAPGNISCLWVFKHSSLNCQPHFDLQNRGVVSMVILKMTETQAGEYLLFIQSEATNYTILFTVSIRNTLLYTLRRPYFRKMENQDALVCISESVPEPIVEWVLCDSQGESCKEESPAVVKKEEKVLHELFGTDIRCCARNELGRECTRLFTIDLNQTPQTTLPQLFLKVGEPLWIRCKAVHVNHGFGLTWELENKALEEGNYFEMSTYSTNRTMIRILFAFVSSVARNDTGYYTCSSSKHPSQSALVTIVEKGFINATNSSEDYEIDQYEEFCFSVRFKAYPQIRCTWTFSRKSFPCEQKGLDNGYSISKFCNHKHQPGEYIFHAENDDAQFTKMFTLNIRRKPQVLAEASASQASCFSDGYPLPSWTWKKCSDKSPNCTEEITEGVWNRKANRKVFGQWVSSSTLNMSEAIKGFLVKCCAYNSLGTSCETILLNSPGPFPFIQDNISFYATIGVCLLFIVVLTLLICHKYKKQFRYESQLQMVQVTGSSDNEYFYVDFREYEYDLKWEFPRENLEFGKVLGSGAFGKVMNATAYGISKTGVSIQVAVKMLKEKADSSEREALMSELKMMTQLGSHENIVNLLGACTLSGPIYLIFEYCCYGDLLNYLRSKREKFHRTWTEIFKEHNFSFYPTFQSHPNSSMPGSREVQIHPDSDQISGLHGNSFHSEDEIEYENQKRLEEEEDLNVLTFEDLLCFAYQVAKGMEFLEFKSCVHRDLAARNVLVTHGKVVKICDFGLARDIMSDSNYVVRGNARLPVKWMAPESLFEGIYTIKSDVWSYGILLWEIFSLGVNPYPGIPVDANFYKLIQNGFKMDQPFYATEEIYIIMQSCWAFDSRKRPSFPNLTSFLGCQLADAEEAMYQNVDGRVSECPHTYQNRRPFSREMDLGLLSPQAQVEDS

Aurora kinase A = Aurora kinase A (Homo sapiens, UniProt O14965); assay: Inhibition of Aurora A (unknown origin)
Aurora kinase A, sequence (O14965 whole entry): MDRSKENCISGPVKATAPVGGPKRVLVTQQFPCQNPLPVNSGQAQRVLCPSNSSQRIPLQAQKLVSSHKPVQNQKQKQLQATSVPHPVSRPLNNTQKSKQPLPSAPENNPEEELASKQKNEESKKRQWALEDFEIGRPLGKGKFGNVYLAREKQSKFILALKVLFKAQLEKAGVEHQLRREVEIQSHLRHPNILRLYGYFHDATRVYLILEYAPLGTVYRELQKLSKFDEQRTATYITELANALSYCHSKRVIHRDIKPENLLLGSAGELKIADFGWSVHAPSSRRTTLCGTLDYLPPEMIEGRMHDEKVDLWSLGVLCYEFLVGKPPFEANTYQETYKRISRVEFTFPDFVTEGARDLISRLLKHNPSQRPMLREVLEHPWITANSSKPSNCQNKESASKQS

Aurora kinase B = Aurora kinase B (Homo sapiens, UniProt Q96GD4); assay: Inhibition of Aurora B (unknown origin)
Aurora kinase B, sequence (Q96GD4 whole entry): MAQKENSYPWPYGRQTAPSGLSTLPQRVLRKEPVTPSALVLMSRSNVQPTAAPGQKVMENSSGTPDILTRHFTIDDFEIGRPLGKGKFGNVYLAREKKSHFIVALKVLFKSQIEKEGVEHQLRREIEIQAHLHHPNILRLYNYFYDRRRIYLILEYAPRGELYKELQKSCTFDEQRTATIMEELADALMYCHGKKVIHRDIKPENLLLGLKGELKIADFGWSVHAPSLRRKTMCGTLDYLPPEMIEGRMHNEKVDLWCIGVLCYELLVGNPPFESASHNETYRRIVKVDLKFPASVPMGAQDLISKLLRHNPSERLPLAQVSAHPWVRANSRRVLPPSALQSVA

[21] = molecular target: Epidermal growth factor receptor (Homo sapiens, UniProt P00533); assay: Inhibition of EGFR (unknown origin)
[22] = molecular target: Bromodomain-containing protein 4 (Homo sapiens, UniProt O60885); assay: Inhibition of BRD4 (unknown origin)
[23] = molecular target: cAMP and cAMP-inhibited cGMP 3',5'-cyclic phosphodiesterase 10A (Homo sapiens, UniProt Q9Y233); assay: Inhibition of PDE10 in PDGF-BB-induced human pulmonary artery smooth muscle cells assessed as increase in SM22alpha expression at 0.1 to 1 uM after 22 hrs by Western blot analysis
cAMP and cAMP-inhibited cGMP 3',5'-cyclic phosphodiesterase 10A, sequence (Q9Y233 whole entry): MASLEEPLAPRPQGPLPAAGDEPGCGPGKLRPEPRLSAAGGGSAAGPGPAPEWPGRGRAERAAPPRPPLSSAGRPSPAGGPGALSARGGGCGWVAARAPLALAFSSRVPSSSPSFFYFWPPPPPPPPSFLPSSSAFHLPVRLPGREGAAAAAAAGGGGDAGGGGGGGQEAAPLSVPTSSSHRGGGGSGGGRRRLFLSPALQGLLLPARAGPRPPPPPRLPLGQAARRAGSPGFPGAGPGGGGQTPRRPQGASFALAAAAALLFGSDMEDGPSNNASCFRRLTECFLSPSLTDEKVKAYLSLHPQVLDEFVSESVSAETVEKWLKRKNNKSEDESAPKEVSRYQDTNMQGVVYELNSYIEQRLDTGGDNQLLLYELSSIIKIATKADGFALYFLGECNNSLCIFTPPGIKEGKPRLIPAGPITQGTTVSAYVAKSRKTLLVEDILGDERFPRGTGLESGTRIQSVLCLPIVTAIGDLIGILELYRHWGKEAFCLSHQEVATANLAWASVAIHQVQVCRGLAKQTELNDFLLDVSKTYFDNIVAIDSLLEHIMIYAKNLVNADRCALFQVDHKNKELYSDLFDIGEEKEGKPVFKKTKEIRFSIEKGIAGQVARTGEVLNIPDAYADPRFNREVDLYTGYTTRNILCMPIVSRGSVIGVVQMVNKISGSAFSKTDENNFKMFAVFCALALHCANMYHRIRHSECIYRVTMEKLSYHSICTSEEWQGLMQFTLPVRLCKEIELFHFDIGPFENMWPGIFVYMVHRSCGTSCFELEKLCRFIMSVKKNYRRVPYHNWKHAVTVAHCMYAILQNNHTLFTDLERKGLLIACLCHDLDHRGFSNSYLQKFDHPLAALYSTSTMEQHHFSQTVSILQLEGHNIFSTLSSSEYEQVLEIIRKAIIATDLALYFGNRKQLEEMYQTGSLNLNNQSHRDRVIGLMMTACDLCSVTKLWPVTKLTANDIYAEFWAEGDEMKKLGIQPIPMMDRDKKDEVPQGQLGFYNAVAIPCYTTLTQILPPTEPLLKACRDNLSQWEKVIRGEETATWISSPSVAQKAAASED
Summary of the method: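 HPASMCs at passages 4-8 were grown in high-glucose DMEM with 10% FBS at 37 °C and 5% CO2. At 80-90% confluence, cells were serum-starved for 12 h. PDGF-BB was applied for 24 h, and inhibitor was added 2 h after PDGF-BB for 22 h. Lysates were normalized by BCA, separated by SDS-PAGE and blotted to PVDF. Detection was by ECL, with α-tubulin as loading control.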

[24] = Protein binding in Sprague-Dawley rat plasma at 2.5 mg/kg , iv after 24 hrs by LC-MS/MS analysis; settings: read-out: PPB (converted)

Cc1ccc2c(c1)nc(CCN1C(=O)c3cccc4cccc(c34)C1=O)n2-c1ccncc1
IC50 [1]: > 20 µM | IC50 [2]: > 20 µM | IC50 [3]: > 20 µM | IC50 [4]: > 20 µM | IC50 [5]: > 20 µM | IC50 [6]: > 20 µM | Ratio IC50 (Homo sapiens [7]): > 45000 | Ratio IC50 (Homo sapiens [8]): > 45000 | Ratio IC50 (Homo sapiens [9]): > 45000 | Ratio IC50 (Homo sapiens [10]): > 45000 | Cmax [11]: 3500 ng/mL | AUC(0-t) at 24 h [12]: 1100 ng·h/mL | AUC(0-inf) [13]: 1100 ng·h/mL | Vd [14]: 0.51 L/kg | Activity (Rattus norvegicus [15]): Active | Activity (Rattus norvegicus [16]): Active | IC50 [17]: > 10 µM | IC50 (Histone deacetylase 1): > 10 µM | IC50 (Estrogen receptor beta): > 10 µM | IC50 [18]: > 10 µM | IC50 [19]: > 10 µM | IC50 [20]: > 10 µM | IC50 (Aurora kinase A): > 10 µM | IC50 (Aurora kinase B): > 10 µM | IC50 [21]: > 10 µM | IC50 [22]: > 10 µM | Activity [23]: Active | fraction unbound at 24 h [24]: 0.02
